Experimental data taken from ChEMBL document CHEMBL4706565, “Anti-glioma effects of 2-aminothiophene-3-carboxamide derivatives, ANO1 channel blockers” (Eur J Med Chem, 2020).
Calls of active or inactive are those of the source. No cut-off for these calls is given here.

Columns and labels:
U-251 [1] = experiment: Inhibition of cell migration in human U251 cells at 10 uM incubated for 18 hrs by wound healing assay; assay type: functional
Method in brief: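 U251 monolayer, 2.0×10^5 cells/well, plated overnight, then scratched and washed with PBS. Wound area imaged before and after incubation; migration ratio taken from migrated area. One-way ANOVA.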

[2] = Antiproliferative activity against mouse primary astrocytes assessed as reduction in cell viability at 100 uM measured after 72 hrs by Celltiter-Glo luminescent assay; assay type: cell-based, Astrocyte
Method in brief: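 Primary astrocytes isolated from adult mouse brain by a previously reported method. 5.0×10^3 cells/well, compound as 1:4 serial DMSO dilutions, CellTiter-Glo viability at 72 h.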

U-251 [3] = experiment: Antiproliferative activity against human U251 cells overexpressing ANO1 assessed as reduction in cell viability measured after 72 hrs by Celltiter-glo assay; assay type: functional
Method in brief: (§1)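 5.0×10^3 cells/well seeded, overnight, then compounds added as 1:4 serial dilutions in DMSO; viability read after 72 h with CellTiter-Glo luminescence. GI50 from fitted dose-response curves; triplicate wells, SD from three independent experiments. DMEM for U251 and U138, MEM for U87MG, both with 10% FBS and pen/strep, 37 °C, 5% CO2.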

Anoctamin-1 [4] = biological target: T1, Anoctamin-1 (Homo sapiens, UniProt Q5XXA6); experiment: Inhibition of human ANO1 expressed in FRT cells assessed as inhibition of ATP-induced channel current treated 20 mins prior to ATP challenge and measured by pacth-clamp technique; assay type: cell-based
T1 sequence (Q5XXA6 whole entry): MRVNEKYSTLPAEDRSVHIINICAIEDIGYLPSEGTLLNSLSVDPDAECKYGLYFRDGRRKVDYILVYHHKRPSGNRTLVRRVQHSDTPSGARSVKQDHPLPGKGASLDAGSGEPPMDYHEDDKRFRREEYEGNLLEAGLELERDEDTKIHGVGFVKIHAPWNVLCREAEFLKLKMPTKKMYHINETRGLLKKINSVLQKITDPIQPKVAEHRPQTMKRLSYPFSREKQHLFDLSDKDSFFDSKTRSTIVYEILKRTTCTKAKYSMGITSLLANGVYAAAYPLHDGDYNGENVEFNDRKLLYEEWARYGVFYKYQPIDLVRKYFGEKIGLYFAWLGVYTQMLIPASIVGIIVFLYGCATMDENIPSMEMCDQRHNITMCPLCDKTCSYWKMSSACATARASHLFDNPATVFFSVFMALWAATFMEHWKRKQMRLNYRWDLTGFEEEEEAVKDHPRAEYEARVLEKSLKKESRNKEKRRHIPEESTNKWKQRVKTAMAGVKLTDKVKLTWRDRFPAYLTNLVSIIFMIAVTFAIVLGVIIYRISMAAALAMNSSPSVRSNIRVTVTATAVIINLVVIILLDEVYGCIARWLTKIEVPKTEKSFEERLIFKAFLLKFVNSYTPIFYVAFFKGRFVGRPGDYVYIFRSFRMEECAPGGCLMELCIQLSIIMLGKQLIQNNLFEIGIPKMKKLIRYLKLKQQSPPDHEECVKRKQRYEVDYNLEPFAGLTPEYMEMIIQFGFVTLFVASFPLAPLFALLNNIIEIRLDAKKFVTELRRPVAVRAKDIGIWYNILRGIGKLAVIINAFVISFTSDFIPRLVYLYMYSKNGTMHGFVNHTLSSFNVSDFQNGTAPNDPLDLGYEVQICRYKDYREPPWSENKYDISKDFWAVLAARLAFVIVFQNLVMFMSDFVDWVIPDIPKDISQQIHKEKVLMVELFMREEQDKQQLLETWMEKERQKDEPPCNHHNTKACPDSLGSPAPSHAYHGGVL

U-251 [5] = experiment: Inhibition of anchorage-independent colony formation in human U251 cells at 10 uM incubated for 14 days by crystal violet staining based soft agar colony formation assay; assay type: functional, cell-based; conditions: time 14.0 day
Method in brief: (§2)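 Soft agar assay: 2.0×10^3 U251 cells in complete medium with 0.3% agar over a 0.6% bottom agar layer. Treated with compounds at 1-100 μM for 14 days, 37 °C, 5% CO2. Colonies stained with crystal violet for 24 h, whole wells photographed and colonies counted against DMSO control; n = 3.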

U-251 [6] = experiment: Inhibition of cell invasion in human U251 cells at 10 uM incubated for 48 hrs by Boyden chamber method; assay type: functional
Method in brief: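 Boyden chamber invasion: U251 cells serum-starved 24 h, then 2.5×10^5 cells seeded in 8-μm ECMatrix-coated transwells. Treated with compound at 1 or 10 μM for 48 h at 37 °C. Invasion ratio from relative fluorescence.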

Anoctamin-1 [7] = biological target: T1, Anoctamin-1; experiment: Inhibition of human ANO1 channel expressed in HEK293 cells incubated for 10 mins by FLIPR assay; assay type: cell-based
Method in brief: (§3)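 HEK293 cells expressing human ANO1, 50,000 cells/well, plated overnight. Loaded with FLIPR Red membrane-potential dye in HEPES-buffered saline (pH 7.4) for 40-60 min at room temperature. Compound added for 10 min at room temperature, final DMSO 0.5%.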

U-251 [8] = experiment: Inhibition of colony formation in human U251 cells at 10 uM incubated for 14 days by crystal violet dye based assay; assay type: functional; conditions: time 14.0 day
Method in brief: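 Colonies stained 24 h with crystal violet in methanol/formaldehyde/PBS, washed, extracted with 10% acetic acid and read at A570 nm. Compared against DMSO control.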

U138-MG = experiment: Antiproliferative activity against human U138 cells overexpressing ANO1 assessed as reduction in cell viability at 100 uM measured after 72 hrs by Celltiter-glo assay; assay type: functional; method in brief: as §1
Anoctamin-1 [9] = biological target: T2, Anoctamin-1 (Mus musculus, UniProt Q8BHY3); experiment: Inhibition of GFP-fused mouse ANO1 channel expressed in HEK293A cells assessed as inhibition of ATP-induced channel current amplitude at membrane potential of +80 mV by patch clamp electrophysiology assay; assay type: cell-based, HEK293-A
T2 sequence (Q8BHY3 whole entry): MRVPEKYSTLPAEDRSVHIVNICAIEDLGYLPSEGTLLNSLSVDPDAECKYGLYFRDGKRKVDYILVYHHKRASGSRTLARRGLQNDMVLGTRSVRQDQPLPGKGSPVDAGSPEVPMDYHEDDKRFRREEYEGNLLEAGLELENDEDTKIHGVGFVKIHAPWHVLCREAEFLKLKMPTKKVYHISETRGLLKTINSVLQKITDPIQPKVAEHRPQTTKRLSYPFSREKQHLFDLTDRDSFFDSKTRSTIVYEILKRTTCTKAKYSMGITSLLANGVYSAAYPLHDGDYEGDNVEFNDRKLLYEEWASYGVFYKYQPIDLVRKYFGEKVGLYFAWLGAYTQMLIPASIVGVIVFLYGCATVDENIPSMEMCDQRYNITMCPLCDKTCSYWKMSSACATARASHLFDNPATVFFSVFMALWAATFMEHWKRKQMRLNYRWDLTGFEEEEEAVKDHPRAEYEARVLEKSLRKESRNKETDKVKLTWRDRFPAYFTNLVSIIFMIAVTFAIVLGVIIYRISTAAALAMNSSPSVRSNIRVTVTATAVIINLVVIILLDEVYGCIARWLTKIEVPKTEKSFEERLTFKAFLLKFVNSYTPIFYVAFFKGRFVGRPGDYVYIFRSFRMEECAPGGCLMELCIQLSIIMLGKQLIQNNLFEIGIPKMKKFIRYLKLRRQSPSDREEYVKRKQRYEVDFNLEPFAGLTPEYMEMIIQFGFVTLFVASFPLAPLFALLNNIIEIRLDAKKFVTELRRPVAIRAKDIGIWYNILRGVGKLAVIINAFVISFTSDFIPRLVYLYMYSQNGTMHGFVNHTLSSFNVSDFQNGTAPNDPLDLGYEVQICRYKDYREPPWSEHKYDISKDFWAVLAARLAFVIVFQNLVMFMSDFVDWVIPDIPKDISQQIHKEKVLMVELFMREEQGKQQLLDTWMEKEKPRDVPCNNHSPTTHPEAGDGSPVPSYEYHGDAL
Method in brief: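 Whole-cell recording at room temperature in HEK293A cells transfected with GFP-mANO1, GFP-mANO2 or GFP-mTTYH1. 1 s ramps from +80 to -80 mV, holding potential -10 mV. For ANO1/ANO2: pipette CsCl 146 mM with Ca-EGTA-NMDG, pH 7.3; bath NaCl-based, pH 7.3. For TTYH1: Tris-aspartate pipette (pH 7.2) and Tris-HCl bath (pH 7.4), with […] and BaCl2 added to block K+ channels, and hypotonic (220 mOsm/kg) bath. Washout recordings assessed reversibility.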

U-87 MG = experiment: Antiproliferative activity against human U87MG cells overexpressing ANO1 assessed as reduction in cell viability at 100 uM measured after 72 hrs by Celltiter-glo assay; assay type: functional, U-87MG ATCC; method in brief: as §1
[10] = biological target: T3, Anoctamin-1 (Homo sapiens) (UniProt Q5XXA6); experiment: Inhibition of human ANO1 channel expressed in HEK293 cells at 10 uM incubated for 10 mins by FLIPR assay relative to control; assay type: cell-based; method in brief: as §3
T3 sequence (whole entry): T1 sequence (Q5XXA6 whole entry)

U-251 [11] = experiment: Inhibition of anchorage-independent colony formation in human U251 cells at 100 uM incubated for 14 days by crystal violet staining based soft agar colony formation assay; assay type: functional; conditions: time 14.0 day; method in brief: as §2

GI50 (U-251 [3]): 79300 nM | IC50 (Anoctamin-1 [4]): 1100 nM | IC50 (Anoctamin-1 [7]): 2600 nM | IC50 (Anoctamin-1 [9]): 2740 nM | inhibition [10]: 63.9%
Compound: CCc1c(C)nc(SCC(=O)Nc2ncc(-c3ccc(OC)cc3)s2)nc1O
inhibition at 10 µM (U-251 [1]): 26.5% | inhibition at 72 h, 100 µM [2]: < 50% | inhibition (U-251 [5]): inactive | inhibition at 10 µM (U-251 [6]): 19.2% | inhibition (U-251 [8]): inactive | inhibition at 100 µM (U138-MG): < 50% | inhibition at 100 µM (U-87 MG): < 50% | inhibition (U-251 [11]): inactive
